# Only some compounds are listed: those with a hit (about 2.3% of all), similar ones and a draw of the others.
# Bim-Mcl-1 – inhibitors of Bim-Mcl-1 interaction, human; Bead-based flow cytometry, Bim peptide-Mcl-1 binding; inhibition, % at 10 µM; 190,000 compounds, 0.1% hits; in the data active = inhibition above about 40%;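 note: 0% = no compound tracer wells and 100% = peptide blocker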
# Mcl1 Bid PPI – disrupts binding of human Mcl-1 to Bid peptide. Q07820. TR-FRET Mcl-1/Bid-Dy647 peptide binding, 1536-well. inhibition, % at 21.7 µM. 220,000 compounds, 0.97% hits. AID 1021;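 active = compounds that cut the binding signal by more than half at the single screening dose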;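 note: His-tagged Mcl-1 with europium anti-His antibody binding Bid BH3 peptide; 0% = Mcl-1 plus peptide wells and 100% = peptide-only wells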
# MCL1-BIM inh – inhibitors of human MCL1 binding to BIM-BH3 peptide | inhibition, % at 10.9 µM | 320,000 compounds, 0.68% hits | AID 2057 | Q07820 | GST-MCL1 / FITC-Bim-BH3 fluorescence polarization;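 active = inhibition above the mean inhibition of all tested compounds plus 3 SD, set per campaign, cut at about 40% in these data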;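 note: 0% = DMSO wells and 100% = unlabeled Bim-BH3 peptide control; higher means more loss of mP so more displacement of Bim peptide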
# T cell HTS – T cell immune modulators affecting CD8 T cell-vesicle binding. 2C CD8+ T cell-vesicle binding, flow cytometry; hits give low values. response (vesicle binding), % at 7 µM. 330,000 compounds, 0.068% hits;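 active = response, share of CD8 T cells binding vesicles, and their 90th percentile fluorescence all below set limits, cut at about 80% in these data, passing the limit was not always enough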;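 note: values below 100% mean blocked vesicle binding to the CD8+ T cells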
#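 System: murine 2C transgenic CD8+ T lymphocytes; also added: QL9-loaded Drosophila micro-vesicles; times: binding 1.5 h at 37 °C; measured by: flow cytometry, PE anti-B7-1 (FL2) versus Alexa647 anti-CD8 (FL8), PFA-fixed; control set: Peptide-free naked vesicles (low) and QL9 vesicles with 0.7% DMSO vehicle (high)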
# Pemphigus Ab inh – human desmoglein-3 autoantibody binding inhibition; DSG3-coupled beads, scFv-anti-DSG3-GFP binding, flow cytometry; hits give low values; P32926; AID 588358; 310,000 compounds, 0.48% hits; binding (percent of control), % at 10 µM;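 active = binding more than 3 SD below its plate's average and above zero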;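 note: hits lower antibody fragment binding to DSG3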
# Target sequence (P32926 whole entry, looked up, the tested form may be a part): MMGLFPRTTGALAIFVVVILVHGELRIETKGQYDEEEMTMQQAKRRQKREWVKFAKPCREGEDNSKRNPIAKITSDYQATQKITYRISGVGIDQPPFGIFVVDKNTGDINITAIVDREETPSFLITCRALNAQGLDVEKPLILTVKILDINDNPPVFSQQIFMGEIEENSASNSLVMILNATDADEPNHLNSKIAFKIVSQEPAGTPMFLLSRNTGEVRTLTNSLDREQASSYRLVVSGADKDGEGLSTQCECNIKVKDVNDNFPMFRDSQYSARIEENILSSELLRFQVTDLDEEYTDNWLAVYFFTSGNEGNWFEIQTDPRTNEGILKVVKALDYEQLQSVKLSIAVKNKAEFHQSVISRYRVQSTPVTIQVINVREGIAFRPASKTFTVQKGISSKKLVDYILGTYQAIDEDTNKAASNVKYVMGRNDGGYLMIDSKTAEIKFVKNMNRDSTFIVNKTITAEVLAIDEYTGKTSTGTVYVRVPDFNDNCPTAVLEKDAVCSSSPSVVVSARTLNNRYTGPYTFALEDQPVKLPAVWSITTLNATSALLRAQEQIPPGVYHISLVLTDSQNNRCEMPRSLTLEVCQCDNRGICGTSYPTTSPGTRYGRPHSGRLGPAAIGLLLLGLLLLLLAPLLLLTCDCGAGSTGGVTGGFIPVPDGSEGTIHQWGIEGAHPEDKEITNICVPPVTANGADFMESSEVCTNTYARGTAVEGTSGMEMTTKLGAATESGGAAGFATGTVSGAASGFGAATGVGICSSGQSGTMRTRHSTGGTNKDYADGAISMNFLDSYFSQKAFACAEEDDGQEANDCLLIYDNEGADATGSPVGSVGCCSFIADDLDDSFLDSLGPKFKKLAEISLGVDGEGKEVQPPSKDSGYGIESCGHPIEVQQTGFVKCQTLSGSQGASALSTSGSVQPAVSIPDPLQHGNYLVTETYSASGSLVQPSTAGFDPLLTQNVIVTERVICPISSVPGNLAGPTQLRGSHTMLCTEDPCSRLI
# Mcl1-Noxa inh – disrupts binding of human Mcl-1 to Noxa peptide. AID 1022. inhibition, % at 21.7 µM. 220,000 compounds, 1.5% hits. TR-FRET Mcl-1/Noxa peptide binding, 2 h. Q07820;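 active = compounds that cut the protein-peptide binding signal by more than 50% relative to plate controls in a single-dose test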;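 note: His-tagged Mcl-1 with rhodamine Noxa BH3 peptide and terbium anti-His antibody; 0% = Mcl-1 plus Noxa peptide wells and 100% = peptide-only wells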
# Numbers without * were called inactive; i = inactive; nt = no result given.
SMILES,Bim-Mcl-1,Mcl1 Bid PPI,MCL1-BIM inh,T cell HTS,Pemphigus Ab inh,Mcl1-Noxa inh
Cc1ccc(/C=N/N=C/c2ccc(C)cc2)cc1,0,-28,4,280,102,6
Cc1onc(-c2ccccc2)c1C(=O)Nc1nnc(C(C)(C)C)s1,nt,nt,-6,240,99,nt
Cc1noc(NS(=O)(=O)c2ccc(NC(=O)CSc3nc4ccccc4s3)cc2)c1C,2,9,10,519,121,64*
CC(=O)c1ccccc1NC(=O)COC(=O)Cc1cccc(C(F)(F)F)c1,nt,nt,0,38,104,nt
COc1cc(/C=C2\SC(N)=NC2=O)cc(Cl)c1O,nt,nt,-52,156,109,nt
CCCCn1c(=O)[nH]c(=O)c2c1nc(-c1ccc(-c3ccccc3Br)o1)n2CC,-3,-6,5,588,77,55*
Cc1ccc(S(=O)(=O)CCC(=O)OCC(=O)Nc2ncc(Cl)cc2Cl)cc1,-1,87*,17,368,nt,8
Cn1c(N)c(C(=O)Nc2ccc3ccccc3c2)sc1=S,-9,44,-12,370,98,66*
Cc1ccc(-n2nnnc2SCC(=O)c2c(N)n(CC(C)C)c(=O)n(C)c2=O)cc1,-2,-6,-7,401,84*,-122
CC1CC(C)CN(C(=O)C2CCN(S(=O)(=O)c3ccc4c(c3)CC(C)N4C(=O)C3CC3)CC2)C1 (centres undefined),nt,nt,2,327,94,nt
CCN(CC)C(=O)c1nc[nH]c1C(=O)N1CCc2ccccc2C1,nt,nt,-2,342,102,nt
O=S(=O)(Nc1ccc2nc(-c3ccc(Br)o3)[nH]c2c1)c1ccccc1,-1,-30,nt,nt,nt,52*
O=C(OCC#CCSc1nc2ccccc2s1)c1ccco1,0,-22,8,234,100,66*
O=C(Cn1c(-c2ccccc2)noc1=O)N1CCC(Cc2ccccc2)CC1,40*,10,2,202,96,15
CCC[C@H]1CN(c2ccccc2)C(=O)[C@@H]1CC(=O)Nc1ccc(Br)cc1,nt,nt,nt,nt,101,nt
O=C(N=c1ccn(-c2nc3ccccc3nc2NS(=O)(=O)c2ccc(Cl)cc2)cc1)c1cccs1,nt,-118,44*,107,80,-97
Cc1ccccc1Nc1nc(-c2sc(NC(=O)c3ccc([N+](=O)[O-])cc3)nc2C)cs1,-5,-29,7,122,nt,47
CCN(CC)c1ccc(Nc2nc(-c3cccnc3)cs2)cc1,nt,nt,8,162,109,nt
Cc1nc(C)c(-c2nnc(-c3ccc(C(C)(C)C)cc3)o2)cc1C(=O)NN,-2,-32,4,497,nt,6
Oc1cc(-n2cccn2)c(O)cc1-n1cccn1,nt,-241,8,123,86,70*
O=C(NNC(=S)Nc1ccc(Cl)cc1Cl)C1CC1,-6,-11,12,210,102,13
CN(C(=O)c1ccc(Cl)cc1)C1=CCCCC1CCC#N (centres undefined),0,65*,2,158,nt,2
CC(=O)Nc1ccc(NC(=O)C(C)OC(=O)[C@@H]2CCCN2C(=O)c2cccs2)cc1 (some centres undefined),nt,nt,nt,65*,89,nt
CCCCn1c(N)c(N(CC(C)C)C(=O)C2CCCN(C(=O)c3ccc(Cl)cc3)C2)c(=O)[nH]c1=O (centres undefined),nt,nt,-7,408,98,nt
COCc1cc(=O)n2[nH]c(-c3ccsc3-n3c(C)ccc3C)cc2n1,-3,-25,7,358,nt,69*
SMILES,Bim-Mcl-1,Mcl1 Bid PPI,MCL1-BIM inh,T cell HTS,Pemphigus Ab inh,Mcl1-Noxa inh
CC(C)c1cc[n+](-c2nc([O-])sc2C=O)cc1,0,-17,45*,417,115,1
COc1ccc(CCNC(=O)CSCC(=O)Nc2cc(S(C)(=O)=O)ccc2Cl)cc1,nt,nt,nt,226,101,nt
ClCC(CNCc1ccccc1)c1ccccc1 (centres undefined),nt,nt,nt,nt,124,nt
Cc1cccc(NC(=O)COC(=O)C2C3CC4OC(=O)C2C4C3)c1C (centres undefined),nt,nt,0,i,57*,nt
CCN1CCN(C(=O)COCc2cc(-c3ccc4c(c3)OCO4)on2)CC1,nt,nt,-3,234,101,nt
CC1=CC2=NC(=O)/C(=C/c3coc4ccc(Cl)cc4c3=O)C(=N)N2O1,nt,-25,-40,339,113,6
C=C(C)C(=O)Nc1cccc(C2=NOC3(C2)C[C@@H](C(N)=O)N(C(=O)CCCCC)C3)c1 (some centres undefined),nt,-100,5,642,88,69*
CC(=O)Nc1ccc2c3c(cccc13)C(=O)N(c1ccccc1)C2=O,1,14,-4,334,99,-79
N=C1/C(=C/c2cccn2-c2ccc([N+](=O)[O-])cc2)C(=O)N=C2SC=CN12,-7,-63,21,227,78,61*
CC1(C)OC(C)(C)/C(=C/Nc2ccc(O)cc2)C1=O,15,-33,21,223,118,57*
COc1cccc2cc(C(=O)NNC(=O)c3ccc(Br)cc3)c(=O)oc12,1,28,2,288,101,64*
COC(=O)c1ccc(C2C(Oc3ccc(OC)cc3)C(=O)N2CCc2ccc(OC)c(OC)c2)cc1 (centres undefined),-6,-11,-2,315,72*,12
O=C(COC(=O)c1ccccc1Br)Nc1cccnc1Cl,nt,nt,nt,347,103,nt
Nc1ncnc2c1ncn2[C@@H]1O[C@H](CNCc2ccc(OCC(=O)Nc3nccs3)cc2)[C@@H](O)[C@H]1O,nt,nt,nt,313,103,nt
COc1cc([N+](=O)[O-])c2ncsc2c1,-9,9,-2,244,106,12
Cc1cc2nc(/C=C/c3nc4cc(C)c(C)cc4[nH]3)[nH]c2cc1C,nt,22,-3,227,96,79*
CC(C)n1nnnc1SCC(=O)N1CCN(C(=O)c2ccco2)CC1,93*,4,-4,201,nt,3
O=C(CSc1ccsc1[N+](=O)[O-])Nc1cccc(F)c1,0,-47,nt,nt,88,98*
Cc1ccc(Sc2ccc(NC(=O)c3ccc(S(C)(=O)=O)cc3Cl)cc2)cc1,0,-109,6,269,-16*,-214
CCn1c(=S)[nH]c2sc3c(c2c1=O)CCCC3,nt,nt,1,352,114,nt

# Screening results (PubChem BioAssay)
